How the values were obtained:
[1] = target: RNA-directed RNA polymerase (Hepacivirus hominis) (UniProt O39930); assay: Inhibition of HCV RNA replication in Huh7 cells; assay type: functional, cell-based; details: Huh-7
Outline: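 Huh-7 subgenomic replicon cells were seeded at 3 × 10³/well in DMEM with 10% FCS, 1% NEAA and 1 mg/mL G418, and allowed 4 h to attach. Eleven 2.5-fold DMSO dilutions were added (final 10,000 to 1.0 nM) and cells incubated 40 h. Neo RNA was measured by TaqMan RT-PCR, normalised to cyclophilin against DMSO controls; n = 8 wells per dilution.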

[2] = target: RNA-directed RNA polymerase (Hepacivirus hominis, UniProt O39930); assay: Inhibitory activity against HCV delta 21 NS5B RNA polymerase by SPA assay; set-up: species or system Hepatitis C virus subtype 1b
RNA-directed RNA polymerase, sequence (O39930 whole entry): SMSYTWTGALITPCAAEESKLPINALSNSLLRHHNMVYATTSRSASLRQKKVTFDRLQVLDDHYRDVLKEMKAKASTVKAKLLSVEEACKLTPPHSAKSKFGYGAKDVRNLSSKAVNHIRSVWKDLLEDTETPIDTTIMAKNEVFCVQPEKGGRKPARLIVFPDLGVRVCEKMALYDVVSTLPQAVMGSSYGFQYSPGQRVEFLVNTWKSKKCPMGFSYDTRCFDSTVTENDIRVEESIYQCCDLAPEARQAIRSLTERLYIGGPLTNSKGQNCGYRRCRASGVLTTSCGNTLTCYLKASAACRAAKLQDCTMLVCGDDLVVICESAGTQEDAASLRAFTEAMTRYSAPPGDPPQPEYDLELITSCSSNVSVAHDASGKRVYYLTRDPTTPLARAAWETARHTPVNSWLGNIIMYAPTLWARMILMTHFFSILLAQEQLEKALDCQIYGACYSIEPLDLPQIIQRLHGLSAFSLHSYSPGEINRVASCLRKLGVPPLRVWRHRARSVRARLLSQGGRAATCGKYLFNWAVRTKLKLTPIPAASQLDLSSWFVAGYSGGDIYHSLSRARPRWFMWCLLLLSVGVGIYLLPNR

RNA-directed RNA polymerase (Hepacivirus hominis), sequence (O39930 1-591): as the sequence (O39930 whole entry) above

SMILES | EC90 [1] [nM] | IC50 [2] [nM]
O=c1c(C2=NS(=O)(=O)c3ccccc3N2)c(O)c2ccccc2n1CC1CCC1 | 1190 | 
NCCCCn1c(=O)c(C2=NS(=O)(=O)c3ccccc3N2)c(O)c2ccccc21 |  | > 10000
Cc1nc(Cn2c(=O)c(C3=Nc4ccccc4S(=O)(=O)N3)c(O)c3ccccc32)cs1 |  | 304
CC(C)CCn1c(=O)c(C2=NS(=O)(=O)c3ccccc3N2)c(O)c2cc(OCC#N)ccc21 | 1610 | 
CCCCCn1c(=O)c(C2=Nc3ccccc3S(=O)(=O)N2)c(O)c2ccccc21 |  | 80
CC1CC1Cn1c(=O)c(C2=Nc3ccccc3S(=O)(=O)N2)c(O)c2ccccc21 (centres undefined) |  | 41
O=c1c(C2=Nc3ccccc3S(=O)(=O)N2)c(O)c2ccccc2n1CCCCO |  | 1300
O=c1c(C2=Nc3ccccc3S(=O)(=O)N2)c(O)c2ccccc2n1CC1CCCCC1 |  | 367
CN(C)C(=O)Cn1c(=O)c(C2=Nc3ccccc3S(=O)(=O)N2)c(O)c2cc(F)ccc21 |  | > 10000
CC(C)CCn1c(=O)c(C2=NS(=O)(=O)c3ccccc3N2)c(O)c2c(O)cccc21 |  | 47
COCCn1c(=O)c(C2=Nc3ccccc3S(=O)(=O)N2)c(O)c2ccccc21 |  | 819
CC(C)CCn1c(=O)c(C2=NS(=O)(=O)c3ccccc3N2)c(O)c2cc(NCC(=O)O)ccc21 | 9610 | 
O=c1c(C2=NS(=O)(=O)c3ccccc3N2)c(O)c2ccccc2n1CCc1ccsc1 |  | > 10000
CC(C)CCn1c(=O)c(C2=Nc3ccccc3S(=O)(=O)N2)c(O)c2cc(F)ccc21 |  | 20

— ChEMBL document CHEMBL1148625, “3-(1,1-dioxo-2H-(1,2,4)-benzothiadiazin-3-yl)-4-hydroxy-2(1H)-quinolinones, potent inhibitors of hepatitis C virus RNA-dependent RNA polymerase” (J Med Chem, 2006)
